Laboratory results: ChEMBL document CHEMBL2406990, “Guanidine alkaloids from Plumbago zeylanica” (J Nat Prod, 2013)

Key:
PANC-1 = test: Cytotoxicity against human PANC1 cells after 72 hrs by SRB assay; assay type: functional, cell-based; conditions: PANC-1, 72 h
In short: (§1)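 Cells seeded and left 24 h, then exposed to serial dilutions of compound (top concentration 100 μM). Incubation 72 h at 37 °C in humidified 5% CO2. Fixed with 10% trichloroacetic acid (4 °C, 1 h), water-washed, dried, stained 15 min with 0.4% SRB in 1% acetic acid. Unbound dye removed with 1% acetic acid, bound dye taken up in 10 mM Tris base, A510 read. Triplicate, IC50.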

MDA-MB-231 = test: Cytotoxicity against human MDA-MB-231 cells after 72 hrs by SRB assay; assay type: functional, cell-based; conditions: MDA-MB-231, 72 h; in short: as §1

Row | SMILES | IC50 (PANC-1) | IC50 (MDA-MB-231)
1 | CC(C)=C[C@@H]1C[C@@H](C(=O)O)[C@@H]2CN(CC(O)CCO[C@H]3OC[C@@H](O)[C@H](O)[C@H]3O)C(=N)N12 (stereo partly drawn) | > 10 µM | > 10 µM
2 | CC1=C[C@@H](C[C@@H](C(=O)O)[C@@H]2CN(CC(O)CCO[C@H]3OC[C@@H](O)[C@H](O)[C@H]3O)C(=N)N2)OC1=O (stereo partly drawn) | > 10 µM | > 10 µM
3 | CC(C)(O)CCC[C@@H](C(=O)O)[C@@H]1CNC(=N)N1 | > 10 µM | > 10 µM
4 | CC(C)=CCC[C@@H](C(=O)O)[C@@H]1CNC(=N)N1 | > 10 µM | > 10 µM
5 | C/C(=C\CC[C@@H](C(=O)O)[C@@H]1CNC(=N)N1)CO | > 10 µM | > 10 µM
6 | CC(C)=C[C@@H]1C[C@@H](C(=O)O)[C@@H]2CNC(=N)N12 | > 10 µM | > 10 µM
7 | CC1=C[C@@H](C[C@@H](C(=O)O)[C@@H]2CNC(=N)N2)OC1=O | > 10 µM | > 10 µM
8 | CC(C)=CCC[C@@H](C(=O)O)[C@@H]1CN(CC(O)CCO)C(=N)N1 (stereo partly drawn) | > 10 µM | > 10 µM
9 | C/C(=C\CC[C@@H](C(=O)O)[C@@H]1CN(CC(O)CCO)C(=N)N1)CO (stereo partly drawn) | > 10 µM | > 10 µM
10 | CC(C)=C[C@@H]1C[C@@H](C(=O)O)[C@@H]2CN(CC(O)CCO)C(=N)N12 (stereo partly drawn) | > 10 µM | > 10 µM
11 | CC1=C[C@@H](C[C@@H](C(=O)O)[C@@H]2CN(CC(O)CCO)C(=N)N2)OC1=O (stereo partly drawn) | > 10 µM | > 10 µM
12 | CC(C)=CCC[C@@H](C(=O)O)[C@@H]1CN(CC(O)CCO[C@H]2OC[C@@H](O)[C@H](O)[C@H]2O)C(=N)N1 (stereo partly drawn) | > 10 µM | > 10 µM
13 | C/C(=C\CC[C@@H](C(=O)O)[C@@H]1CN(CC(O)CCO[C@H]2OC[C@@H](O)[C@H](O)[C@H]2O)C(=N)N1)CO (stereo partly drawn) | > 10 µM | > 10 µM
14 | CC(=O)O[C@H]1C(=O)[C@@]2(C)[C@H]([C@H](OC(=O)c3ccccc3)[C@]3(O)C[C@H](OC(=O)[C@H](O)[C@@H](NC(=O)c4ccccc4)c4ccccc4)C(C)=C1C3(C)C)[C@]1(OC(C)=O)CO[C@@H]1C[C@@H]2O [PACLITAXEL] | < 1 µM | < 1 µM
